# Assays:
# [1] = tested on: KNS-42; assay: Cytotoxicity against human KNS-42 cells assessed as reduction in cell viability incubated for 72 hrs by PrestoBlue reagent based cell viability assay; assay type: functional; details: KNS-42, 72 h
# In short: (§1)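 Viability screen run in triplicate. IC50 is the compound dose giving 50% inhibition of cell viability, taken as cytotoxicity.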
# [2] = tested on: KNS-42; assay: Antiproliferative activity against human KNS-42 cells assessed as cell growth inhibition incubated for 72 hrs by MTT assay; assay type: functional, cell-based; details: KNS-42, 72 h
# In short: (§2)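 Proliferation screen run in triplicate. IC50 is the compound dose giving 50% inhibition of cell proliferation.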
# [3] = Cytotoxicity against human BT-12 cells assessed as reduction in cell viability incubated for 72 hrs by PrestoBlue reagent based cell viability assay; assay type: functional; details: BT-12, 72 h; in short: as §1
# [4] = Antiproliferative activity against human BT-16 cells assessed as cell growth inhibition incubated for 72 hrs by MTT assay; assay type: functional, cell-based; details: BT-16, 72 h; in short: as §2
# [5] = Cytotoxicity against human HFF-1 cells assessed as reduction in cell viability incubated for 72 hrs by PrestoBlue reagent based cell viability assay; assay type: toxicity; in short: as §1
# [6] = Cytotoxicity against human BT-16 cells assessed as reduction in cell viability incubated for 72 hrs by PrestoBlue reagent based cell viability assay; assay type: functional; details: BT-16, 72 h; in short: as §1
# [7] = Antiproliferative activity against human HFF-1 cells assessed as cell growth inhibition incubated for 72 hrs by MTT assay; assay type: toxicity, cell-based; in short: as §2
# [8] = Antiproliferative activity against human BT-12 cells assessed as cell growth inhibition incubated for 72 hrs by MTT assay; assay type: functional, cell-based; details: BT-12, 72 h; in short: as §2
# [9] = tested on: Daoy; assay: Cytotoxicity against human Daoy cells assessed as reduction in cell viability incubated for 72 hrs by PrestoBlue reagent based cell viability assay; assay type: functional; in short: as §1
# [10] = tested on: Daoy; assay: Antiproliferative activity against human Daoy cells assessed as cell growth inhibition incubated for 72 hrs by MTT assay; assay type: functional, cell-based; in short: as §2
# [11] = Octanol-water partition coefficient, logP of the compound; assay type: physicochemical
# [12] = biological target: T1, Cannabinoid receptor 1 (Homo sapiens, UniProt P21554); assay: Agonist activity at human CB1R expressed in mouse AtT20 cells at 10 uM by FLIPR membrane potential assay; assay type: functional, cell-based
# T1 sequence (P21554 whole entry): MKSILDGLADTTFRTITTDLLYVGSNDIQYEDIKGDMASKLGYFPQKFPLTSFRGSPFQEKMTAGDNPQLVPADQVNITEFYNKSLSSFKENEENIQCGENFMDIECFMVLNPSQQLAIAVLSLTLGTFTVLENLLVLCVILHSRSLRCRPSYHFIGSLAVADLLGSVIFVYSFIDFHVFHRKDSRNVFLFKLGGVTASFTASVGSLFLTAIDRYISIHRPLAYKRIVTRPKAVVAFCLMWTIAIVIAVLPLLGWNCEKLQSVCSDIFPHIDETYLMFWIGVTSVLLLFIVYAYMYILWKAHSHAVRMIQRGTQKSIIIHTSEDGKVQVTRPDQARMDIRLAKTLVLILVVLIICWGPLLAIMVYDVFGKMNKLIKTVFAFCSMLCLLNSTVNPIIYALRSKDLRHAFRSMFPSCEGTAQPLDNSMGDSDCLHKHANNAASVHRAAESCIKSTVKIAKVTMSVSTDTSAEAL
# In short: (§3)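 Agonist mode: AtT-20 cells stably transfected with human CB1R or human CB2R; membrane potential responses recorded.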
# [13] = biological target: T2, Cannabinoid receptor 2 (Homo sapiens, UniProt P34972); assay: Antagonist activity at human CB2R expressed in mouse AtT20 cells at 10 uM by FLIPR membrane potential assay; assay type: functional, cell-based
# T2 sequence (P34972 whole entry): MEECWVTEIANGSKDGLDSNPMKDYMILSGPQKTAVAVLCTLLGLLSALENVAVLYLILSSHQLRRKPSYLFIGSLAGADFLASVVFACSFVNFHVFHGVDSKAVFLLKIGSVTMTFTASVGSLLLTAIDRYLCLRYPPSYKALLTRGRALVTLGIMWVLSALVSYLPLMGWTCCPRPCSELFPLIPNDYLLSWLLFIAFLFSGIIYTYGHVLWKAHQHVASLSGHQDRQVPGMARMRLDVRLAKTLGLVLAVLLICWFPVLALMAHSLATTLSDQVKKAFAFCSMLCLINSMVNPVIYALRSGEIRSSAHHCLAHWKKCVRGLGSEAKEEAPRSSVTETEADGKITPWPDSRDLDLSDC
# In short: (§4)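 AtT-20 cells stably carrying human CB1R or human CB2R were pre-incubated with compound or vehicle for 60 minutes. 500 nM CP 55940 was then added and membrane potential responses were recorded. IC50 is for inhibition of the agonist response.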
# [14] = biological target: T1, Cannabinoid receptor 1; assay: Antagonist activity at human CB1R expressed in mouse AtT20 cells at 10 uM by FLIPR membrane potential assay; assay type: functional, cell-based; in short: as §4
# [15] = biological target: T2, Cannabinoid receptor 2; assay: Agonist activity at human CB2R expressed in mouse AtT20 cells at 10 uM by FLIPR membrane potential assay; assay type: functional, cell-based; in short: as §3
# [16] = biological target: T1, Cannabinoid receptor 1; assay: Antagonist activity at human CB1R expressed in mouse AtT20 cells by FLIPR membrane potential assay; assay type: functional, cell-based; in short: as §4
# [17] = biological target: T2, Cannabinoid receptor 2; assay: Antagonist activity at human CB2R expressed in mouse AtT20 cells by FLIPR membrane potential assay; assay type: functional, cell-based
# In short: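 AtT-20 cells stably transfected with human CB2R; membrane potential response read out. Antagonist mode: cells pre-incubated with vehicle or compound for 60 min, then challenged with 500 nM CP 55940. IC50 derived from inhibition of the agonist response. Not active defined as <50% inhibition at 10 μM.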
structure (smiles),measurement,setting,value
O=C(Cc1ccc(NC(=O)c2cc3c(F)cc(F)cc3[nH]2)cc1)NC12CC3CC(CC(C3)C1)C2,IC50,[1],> 10 µM
same,IC50,[2],4.9 µM
O=C(NC12CC3CC(CC(C3)C1)C2)c1c[nH]c2c(Cl)c(Cl)ccc2c1=O,IC50,[1],> 10 µM
same,IC50,[2],8.05 µM
O=C(NC12CC3CC(CC(C3)C1)C2)c1c[nH]c2ccc(Cl)cc2c1=O,IC50,[1],> 10 µM
same,IC50,[2],> 10 µM
O=C(NC12CC3CC(CC(C3)C1)C2)c1n[nH]c2ccccc12,IC50,[1],> 10 µM
same,IC50,[2],> 10 µM
Cc1c(C(=O)c2cccc3ccccc23)c2cccc3c2n1[C@@H](CN1CCOCC1)CO3,IC50,[1],8.02 µM
same,IC50,[3],8.6 µM
same,IC50,[4],4.57 µM
same,IC50 at 72 h,[5],0.023 µM
same,IC50,[2],8.07 µM
same,IC50,[6],4.74 µM
same,IC50 at 72 h,[7],1.82 µM
same,IC50,[8],9.32 µM
same,IC50,[9],> 10 µM
same,IC50,[10],6.09 µM
same,logP,[11],4.13
CCCC(C)(C)c1ccc2c(c1)OC(C)(C)[C@@H]1CC=C(C)C[C@@H]21,IC50,[1],> 10 µM
same,IC50,[2],> 10 µM
O=C(CNC(=O)c1cc2c(F)cc(F)cc2[nH]1)NC12CC3CC(CC(C3)C1)C2,IC50,[1],> 10 µM
same,IC50,[2],> 10 µM
O=C(NC12CC3CC(CC(C3)C1)C2)c1cc(=O)c2cc(Cl)ccc2[nH]1,IC50,[1],> 10 µM
same,IC50,[2],6.11 µM
O=C(NC12CC3CC(CC(C3)C1)C2)c1nc2ccccc2[nH]1,IC50,[1],> 10 µM
same,IC50,[2],> 10 µM
O=C(NC12CC3CC(CC(C3)C1)C2)c1cc(=O)c2ccc(Br)cc2[nH]1,IC50,[1],> 10 µM
same,IC50,[2],> 10 µM
O=C(NCc1ccc(F)cc1)c1cc2c(F)cc(F)cc2[nH]1,IC50,[1],3.41 µM
same,IC50,[3],9.23 µM
same,Activity,[12],< 50%
same,IC50,[4],9.79 µM
same,IC50 at 72 h,[5],281 µM
same,IC50,[2],4.34 µM
same,IC50,[6],5.5 µM
same,IC50 at 72 h,[7],40 µM
same,IC50,[8],8.87 µM
same,IC50,[9],4.1 µM
same,inhibition,[13],< 50%
same,inhibition,[14],< 50%
same,IC50,[10],> 10 µM
same,Activity,[15],< 50%
same,logP,[11],3.23
O=C(NC12CC3CC(CC(C3)C1)C2)c1cc(=O)c2c(Cl)ccc(Cl)c2[nH]1,IC50,[1],> 10 µM
same,IC50,[2],> 10 µM
Cc1cccc(CNC(=O)c2cc3c(F)cc(F)cc3[nH]2)c1,IC50,[1],> 10 µM
same,IC50,[2],> 10 µM
O=C(NCCc1ccc2c(c1)OCO2)c1cc2c(F)cc(F)cc2[nH]1,IC50,[1],2.34 µM
same,IC50,[3],6.08 µM
same,Activity,[12],< 50%
same,IC50,[4],7.53 µM
same,IC50 at 72 h,[5],81 µM
same,IC50,[2],2.88 µM
same,IC50,[6],2.72 µM
same,IC50,[16],0.373 µM
same,IC50 at 72 h,[7],6.98 µM
same,IC50,[8],4.1 µM
same,IC50,[9],3.65 µM
same,inhibition,[13],< 50%
same,IC50,[10],9.91 µM
same,Activity,[15],< 50%
same,logP,[11],3.02
COc1cccc(CNC(=O)c2cc3c(F)cc(F)cc3[nH]2)c1OC,IC50,[1],> 10 µM
same,IC50,[2],> 10 µM
O=C(NC12CC3CC(CC(C3)C1)C2)c1cc(=O)c2c(Cl)cc(Cl)cc2[nH]1,IC50,[1],> 10 µM
same,IC50,[2],> 10 µM
O=C(NC12CC3CC(CC(C3)C1)C2)c1cc2ccccc2[nH]1,IC50,[1],0.33 µM
same,IC50,[2],> 10 µM
O=C(NC12CC3CC(CC(C3)C1)C2)c1c[nH]c2cc(Cl)cc(Cl)c2c1=O,IC50,[1],> 10 µM
same,IC50,[2],9.17 µM
O=C(NC12CC3CC(CC(C3)C1)C2)c1cc(=O)c2ccc(Cl)c(Cl)c2[nH]1,IC50,[1],> 10 µM
same,IC50,[2],> 10 µM
O=C(NC12CC3CC(CC(C3)C1)C2)c1c[nH]c2cc(Br)ccc2c1=O,IC50,[1],> 10 µM
same,IC50,[2],> 10 µM
O=C(NCc1ccccc1)c1cc2c(F)cc(F)cc2[nH]1,IC50,[1],8.25 µM
same,IC50,[3],0.89 µM
same,Activity,[12],< 50%
same,IC50,[4],6.06 µM
same,IC50 at 72 h,[5],119 µM
same,IC50,[2],9.85 µM
same,IC50,[6],1.81 µM
same,IC50 at 72 h,[7],65 µM
same,IC50,[8],7.44 µM
same,IC50,[9],> 10 µM
same,inhibition,[13],< 50%
same,inhibition,[14],< 50%
same,IC50,[10],> 10 µM
same,Activity,[15],< 50%
same,logP,[11],3.17
O=C(NCc1ccc2c(c1)OCO2)c1cc2c(F)cc(F)cc2[nH]1,IC50,[1],> 10 µM
same,IC50,[2],> 10 µM
O=C(c1cc2c(F)cc(F)cc2[nH]1)N1CCN(C(=O)C23CC4CC(CC(C4)C2)C3)CC1,IC50,[1],5.04 µM
same,Activity,[12],< 50%
same,IC50,[2],6.62 µM
same,inhibition,[13],< 50%
same,inhibition,[14],< 50%
same,Activity,[15],< 50%
O=C(NC12CC3CC(CC(C3)C1)C2)c1cc2ccccc2n1CCCCO,IC50,[1],4.75 µM
same,IC50,[2],> 10 µM
O=C(Nc1nc2ccccc2[nH]1)c1cc2c(F)cc(F)cc2[nH]1,IC50,[1],4.49 µM
same,IC50,[3],7.65 µM
same,Activity,[12],< 50%
same,IC50,[4],5.41 µM
same,IC50 at 72 h,[5],115 µM
same,IC50,[2],4.03 µM
same,IC50,[6],1.37 µM
same,IC50 at 72 h,[7],3.03 µM
same,IC50,[8],1.79 µM
same,IC50,[9],1.02 µM
same,inhibition,[13],< 50%
same,inhibition,[14],< 50%
same,IC50,[10],2.31 µM
same,Activity,[15],< 50%
same,logP,[11],2.69
O=C(NC12CC3CC(CC(C3)C1)C2)c1c[nH]c2c(Cl)ccc(Cl)c2c1=O,IC50,[1],9.06 µM
same,IC50,[3],5.15 µM
same,Activity,[12],< 50%
same,IC50,[4],4.88 µM
same,IC50 at 72 h,[5],7.04 µM
same,IC50,[2],2.92 µM
same,IC50,[6],1.96 µM
same,IC50 at 72 h,[7],3.85 µM
same,IC50,[8],3.59 µM
same,IC50,[9],1.54 µM
same,inhibition,[14],< 50%
same,IC50,[10],4.71 µM
same,Activity,[15],< 50%
same,IC50,[17],1.28 µM
O=C(Nc1nc2ccccc2[nH]1)C12CC3CC(CC(C3)C1)C2,IC50,[1],> 10 µM
same,IC50,[2],> 10 µM
O=C(CC12CC3CC(CC(C3)C1)C2)Nc1nc2ccccc2[nH]1,IC50,[1],> 10 µM
same,IC50,[2],6.46 µM
O=C(NC12CC3CC(CC(C3)C1)C2)c1ccc(NC(=O)c2cc3c(F)cc(F)cc3[nH]2)cc1,IC50,[1],> 10 µM
same,IC50,[2],> 10 µM

# Source: ChEMBL document CHEMBL5107937, “Synthesis and antitumour evaluation of indole-2-carboxamides against paediatric brain cancer cells” (RSC Med Chem, 2021)
